In BindingDB's records for doi:10.1016/j.bmcl.2019.05.046 (Peking University, 2019) one finds EC50 data, which are given here for one compound.

In general, pEC50 refers to the negative decadic logarithm of the EC50, by convention in mol/L.

The assay concerns the target Neuronal acetylcholine receptor subunit alpha-7 (Homo sapiens, UniProt P36544). Put plainly: Positive allosteric modulation activity at human alpha7 nAChR expressed in Xenopus laevis oocytes assessed as increase in acetylcholine-induced channel current by measuring acetylcholine EC50 at 10 uM at -90 mV holding potential preincubated for 2 mins followed by co-application with acetylcholine for 10 secs by two-electrode voltage clamp method (Rvb = 231.8 +/- 2 uM). In outline:
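ACh concentration-response on α7-expressing Xenopus oocytes, run without compound or after 2 min preincubation with 10 μM compound. Peak currents were normalised to the current evoked by 100 μM ACh alone. Curves were fitted for Emax, ACh EC50 and Hill coefficient, n = 4 per point.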

pEC50: −log10 of the molar value.

Chain of Neuronal acetylcholine receptor subunit alpha-7 (P36544 whole entry): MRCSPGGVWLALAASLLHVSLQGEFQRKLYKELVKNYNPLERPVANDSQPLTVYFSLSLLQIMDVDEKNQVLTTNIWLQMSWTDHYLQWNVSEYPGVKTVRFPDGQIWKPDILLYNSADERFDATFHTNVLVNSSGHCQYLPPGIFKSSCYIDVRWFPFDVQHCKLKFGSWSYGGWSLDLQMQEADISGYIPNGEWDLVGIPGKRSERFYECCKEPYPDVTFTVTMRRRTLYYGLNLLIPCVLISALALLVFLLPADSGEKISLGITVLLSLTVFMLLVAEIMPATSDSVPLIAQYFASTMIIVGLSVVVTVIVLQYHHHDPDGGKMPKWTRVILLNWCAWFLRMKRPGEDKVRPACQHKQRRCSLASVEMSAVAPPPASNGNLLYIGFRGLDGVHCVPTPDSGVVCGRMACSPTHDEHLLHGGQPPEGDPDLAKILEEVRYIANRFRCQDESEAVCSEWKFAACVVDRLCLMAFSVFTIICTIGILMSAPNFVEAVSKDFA

Consider `Cc1cc(-c2cnc(N)c(C(=O)Nc3c(C)cccc3Cl)c2)ccc1F`, for which the negative logarithm of the EC50 (pEC50) is 3.59.
